The source of these data is ChEMBL document CHEMBL1122647 (J Med Chem, 1984).

Test [1] relates to Mus musculus. Kind of test: In vivo antitumor activity was evaluated against L1210 leukemia implanted mice by measuring number of survival days after intraperitoneal administration of compound at 12 mg/kg; at a range of 13-15.
For test [2], the system named is Mus musculus. Kind of test: In vivo antitumor activity was evaluated against L1210 leukemia implanted mice by measuring T/C median after intraperitoneal administration of compound at 12 mg/kg; T/C median=13/8. It counts as functional. The gist of the method:
(§1)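 Male B6D2F1J mice, five per group, were implanted ip with 10^5 L1210 cells on day 0. Treatment began on day 1. Drug was given ip in sterile water, twice daily on days 1-4 and 7-10, and as a single double-dose injection on days 5 and 6. Survival was recorded in days (range, and median treated/control), with % ILS derived from it. Body-weight change at 7 days was also recorded.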

The subject of test [3] is Mus musculus. Briefly: In vivo antitumor activity was evaluated against L1210 leukemia implanted mice by measuring T/C median after intraperitoneal administration of compound at 8 mg/kg; T/C median=13/8. It counts as functional. The gist of the method: as §1
Test [4] relates to Mus musculus. Kind of test: In vivo antitumor activity was evaluated against L1210 leukemia implanted mice by measuring percent increase in life span after intraperitoneal administration of compound at 8 mg/kg. Format: functional. The procedure, abridged:
as §1

Test [5] has as its target T1, Dihydrofolate reductase (Mus musculus) (UniProt P00375).
T1 sequence (whole entry): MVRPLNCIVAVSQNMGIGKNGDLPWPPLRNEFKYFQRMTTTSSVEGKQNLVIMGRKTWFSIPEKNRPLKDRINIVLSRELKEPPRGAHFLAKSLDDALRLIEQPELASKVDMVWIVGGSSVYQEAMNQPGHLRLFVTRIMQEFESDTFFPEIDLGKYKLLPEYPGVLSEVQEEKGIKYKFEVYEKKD

In test [6] the test system is Mus musculus. Kind of test: In vivo antitumor activity was evaluated against L1210 leukemia implanted mice by measuring number of survival days after intraperitoneal administration of compound at 8 mg/kg; at a range of 12-15. It counts as functional. The gist of the method: as §1
Test [7] deals with Mus musculus. Briefly: In vivo antitumor activity was evaluated against L1210 leukemia implanted mice by measuring 7-day weight change after intraperitoneal administration of compound at 8 mg/kg. It counts as functional. The gist of the method: (§2)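 Groups of five male B6D2F1J mice were inoculated ip with 10^5 L1210 cells on day 0. Starting day 1, drug in sterile water was given ip bid on days 1-4 and 7-10, with a single double-dose injection on days 5 and 6. Percent body-weight change was recorded at day 7, along with survival range, median T/C and ILS.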

Test [8] concerns Mus musculus. Briefly: In vivo antitumor activity was evaluated against L1210 leukemia implanted mice by measuring 7-day weight change after intraperitoneal administration of compound at 16 mg/kg. Format: functional. The gist of the method: as §2
Test [9] deals with Mus musculus. Briefly: In vivo antitumor activity was evaluated against L1210 leukemia implanted mice by measuring number of survival days after intraperitoneal administration of compound at 16 mg/kg; at a range of 15-17. It counts as functional. The procedure, abridged: as §1
In test [10] the test system is Mus musculus. Kind of test: In vivo antitumor activity was evaluated against L1210 leukemia implanted mice by measuring percent increase in life span after intraperitoneal administration of compound at 12 mg/kg. It counts as functional. The gist of the method: as §1
Test [11] deals with Mus musculus. Kind of test: In vivo antitumor activity was evaluated against L1210 leukemia implanted mice by measuring percent increase in life span after intraperitoneal administration of compound at 16 mg/kg. Format: functional. The gist of the method:
as §1

The test system of test [12] is Mus musculus. Briefly: In vivo antitumor activity was evaluated against L1210 leukemia implanted mice by measuring 7-day weight change after intraperitoneal administration of compound at 12 mg/kg. Format: functional. The gist of the method: as §2
In test [13] the test system is Mus musculus. Kind of test: In vivo antitumor activity was evaluated against L1210 leukemia implanted mice by measuring T/C median after intraperitoneal administration of compound at 16 mg/kg; T/C median=15/8. It counts as functional. The procedure, abridged: as §1
A further test concerns L1210. Briefly: Compound was evaluated for its cytotoxicity against the L1210 murine leukemia cell culture. Format: functional. The conditions noted are these: Mus musculus, read-out: ID50 (the source's name).

For `Nc1nc(N)c2nc(CNc3ccc(C(=O)NC(CS(=O)(=O)O)C(=O)O)cc3)cnc2n1` (centres undefined), the Survival days in the test with Mus musculus [1] amounted to 13; in the test on Mus musculus [2], 13; with Mus musculus [3], 13; in the test with Mus musculus [6], 12; in the test with Mus musculus [9] it was 17; in the test on Mus musculus [13] it was 15. Besides, the Activity in the test on Mus musculus [4] was 62%; with Mus musculus [10] it was 62%; with Mus musculus [11] it was 88%; in the test with Mus musculus [12], 2%. The compound also had an ID50 in test [5] of 65 nM. The Weight change was determined as 2% in the test on Mus musculus [7] and 0% with Mus musculus [8]. Further, the IC50 with L1210 worked out at 44 nM.
